Measured values from paper PMC9508631 (Saudi Pharmaceutical Journal : SPJ, 2022).

Key:
PDE5 = conditions: ref Bischoff, 2004; cited from earlier work
[1] = Stability of TAD in rat plasma under storage and processing conditions; assay type: in vitro ADME; conditions: for Processed sample stability, RE% / Processed sample stability, calculated conc. (Mean ± SD): autosampler, room temperature 24 h; for Freeze–thaw stability, RE% / Freeze–thaw stability, calculated conc. (Mean ± SD): three freeze–thaw cycles; for Long term stability, RE% / Long term stability, calculated conc. (Mean ± SD): −30 °C for 30 days
Method in brief: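 Test compound spiked into blank rat plasma as QC samples at 0.5, 10 and 100 ng mL−1. Conditions: bench-top thaw at room temperature for 6 h (triplicates); −30 °C for 30 days; three freeze–thaw cycles (24 h at −30 °C, ambient thaw); processed samples held in the autosampler at room temperature for 24 h. Quantified by FPSE-UPLC-ESI-MS/MS, with peak areas compared against freshly prepared QCs; acceptance RE <15%.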

[2] = actual conc. 0.5 ng mL^-1, room temperature 6 h

## CCCc1nn(C)c2c(=O)[nH]c(-c3cc(S(=O)(=O)N4CCN(C)CC4)ccc3OCC)nc12 [SLD, sildenafil]
PDE5
  Selectivity for PDE5: 41 times

## CN1CC(=O)N2[C@H](c3ccc4c(c3)OCO4)c3[nH]c4ccccc4c3C[C@@H]2C1=O [TAD, Tadalafil]
[1]; actual conc. 0.5 ng mL^-1
  Processed sample stability, RE%: −2.0%
  Processed sample stability, calculated conc. (Mean ± SD): 0.490 ± 0.011 ng/mL
  Freeze–thaw stability, RE%: −3.8%
  Freeze–thaw stability, calculated conc. (Mean ± SD): 0.481 ± 0.022 ng/mL
  Long term stability, RE%: −2.60%
  Long term stability, calculated conc. (Mean ± SD): 0.487 ± 0.018 ng/mL
[1]; [2]
  Benchtop stability, RE%: −1.60%
  Benchtop stability, calculated conc. (Mean ± SD): 0.492 ± 0.012 ng/mL
[1]; actual conc. 10 ng mL^-1
  Processed sample stability, RE%: 0.50%
  Processed sample stability, calculated conc. (Mean ± SD): 10.05 ± 0.195 ng/mL
  Freeze–thaw stability, calculated conc. (Mean ± SD): 9.85 ± 0.263 ng/mL
  Long term stability, RE%: 1.10%
  Long term stability, calculated conc. (Mean ± SD): 10.11 ± 0.219 ng/mL
[1]; actual conc. 10 ng mL^-1, room temperature 6 h
  Benchtop stability, calculated conc. (Mean ± SD): 9.98 ± 0.251 ng/mL
[1]; actual conc. 100 ng mL^-1
  Processed sample stability, calculated conc. (Mean ± SD): 99.48 ± 1.824 ng/mL
  Freeze–thaw stability, RE%: 0.22%
  Freeze–thaw stability, calculated conc. (Mean ± SD): 100.22 ± 2.054 ng/mL
[1]; actual conc. 100 ng mL^-1, room temperature 6 h
  Benchtop stability, calculated conc. (Mean ± SD): 99.90 ± 1.850 ng/mL
[1]; all four stability tests, RE% and RSD% within 15%
  Stability in rat plasma under the storage and processing situations: stable
PDE5
  Selectivity for PDE5: 1000 times
